Measured values from ChEMBL document CHEMBL1137942, “Design, synthesis, and biological activity of novel, potent, and selective (benzoylaminomethyl)thiophene sulfonamide inhibitors of c-Jun-N-terminal kinase” (J Med Chem, 2004).

Key:
[1] = biological target: Proto-oncogene tyrosine-protein kinase Src (Homo sapiens) (UniProt P12931); experiment: Percentage activity of human cSRC in the presence of 10 uM of compound and 10 uM of ATP in comparison with control
[2] = biological target: CDK6/cyclin D3 (Homo sapiens) (UniProt P30281+Q00534); experiment: Percentage activity of human CDK6 with cyclin D3) in the presence of 10uM of compound and 10uM of ATP in comparison with control; format: protein-complex assay
[3] = biological target: RAC-beta serine/threonine-protein kinase (Homo sapiens) (UniProt P31751); experiment: Percentage activity of human PKB beta in the presence of 10uM of compound and 10uM of ATP in comparison with control
[4] = biological target: Protein kinase C iota type (Homo sapiens) (UniProt P41743); experiment: Percentage activity of human PKC iota in the presence of 10 uM of compound and 10 uM of ATP in comparison with control
[5] = biological target: Serine/threonine-protein kinase D1 (Homo sapiens) (UniProt Q15139); experiment: Percentage activity of human PKC mu in the presence of 10 uM of compound and 10 uM of ATP in comparison with control
[6] = biological target: Tyrosine-protein kinase SYK (Homo sapiens) (UniProt P43405); experiment: Percentage activity of human Syk in the presence of 10 uM of compound and 10 uM of ATP in comparison with control
[7] = biological target: Ribosomal protein S6 kinase alpha-1 (Homo sapiens) (UniProt Q15418); experiment: Percentage activity of human Rsk1 in the presence of 10 uM of compound and 10 uM of ATP in comparison with control
Chain of Ribosomal protein S6 kinase alpha-1 (Homo sapiens) (Q15418 whole entry): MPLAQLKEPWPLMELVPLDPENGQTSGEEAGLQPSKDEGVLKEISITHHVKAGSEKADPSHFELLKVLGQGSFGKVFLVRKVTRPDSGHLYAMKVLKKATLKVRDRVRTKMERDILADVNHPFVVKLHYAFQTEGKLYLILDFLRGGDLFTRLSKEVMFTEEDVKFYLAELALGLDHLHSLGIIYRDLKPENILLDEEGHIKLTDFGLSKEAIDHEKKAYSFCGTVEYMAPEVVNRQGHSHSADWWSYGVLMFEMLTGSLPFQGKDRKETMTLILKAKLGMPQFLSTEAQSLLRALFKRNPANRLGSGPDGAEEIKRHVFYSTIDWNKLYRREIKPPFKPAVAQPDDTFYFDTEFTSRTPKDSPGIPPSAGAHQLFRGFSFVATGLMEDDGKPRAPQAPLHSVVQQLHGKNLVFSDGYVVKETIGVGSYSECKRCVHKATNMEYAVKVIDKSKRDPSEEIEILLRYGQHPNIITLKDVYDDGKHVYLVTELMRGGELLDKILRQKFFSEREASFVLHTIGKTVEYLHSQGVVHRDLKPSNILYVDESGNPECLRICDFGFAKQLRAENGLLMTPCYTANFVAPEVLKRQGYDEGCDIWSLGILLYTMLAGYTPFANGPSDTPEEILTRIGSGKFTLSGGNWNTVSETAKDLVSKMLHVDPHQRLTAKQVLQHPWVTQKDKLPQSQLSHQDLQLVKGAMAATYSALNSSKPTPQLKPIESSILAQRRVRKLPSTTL

[8] = biological target: Mitogen-activated protein kinase 1 (Homo sapiens) (UniProt P28482); experiment: Percentage activity of human MAPK2 in the presence of 10 uM of compound and 10 uM of ATP in comparison with control
Chain of Mitogen-activated protein kinase 1 (Homo sapiens) (P28482 whole entry): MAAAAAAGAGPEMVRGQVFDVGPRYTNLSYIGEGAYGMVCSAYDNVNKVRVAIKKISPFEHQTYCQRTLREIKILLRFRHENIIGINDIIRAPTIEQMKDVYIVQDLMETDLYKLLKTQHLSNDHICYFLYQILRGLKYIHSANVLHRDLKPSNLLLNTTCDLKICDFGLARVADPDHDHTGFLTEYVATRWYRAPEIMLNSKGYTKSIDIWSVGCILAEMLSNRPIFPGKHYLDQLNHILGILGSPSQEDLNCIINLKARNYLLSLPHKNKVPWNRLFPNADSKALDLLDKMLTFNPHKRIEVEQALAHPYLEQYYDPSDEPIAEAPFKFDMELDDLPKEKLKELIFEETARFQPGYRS

[9] = biological target: Rho-associated protein kinase 2 (Homo sapiens) (UniProt O75116); experiment: Percentage activity of human ROCK-II in the presence of 10 uM of compound and 10 uM of ATP in comparison with control
[10] = biological target: Dual specificity mitogen-activated protein kinase kinase 1 (Homo sapiens) (UniProt Q02750); experiment: Percentage activity of human MEK1 in the presence of 10 uM of compound and 10 uM of ATP in comparison with control
[11] = biological target: Protein kinase C eta type (Homo sapiens) (UniProt P24723); experiment: Percentage activity of human PKC eta in the presence of 10 uM of compound and 10 uM of ATP in comparison with control
Chain of Protein kinase C eta type (Homo sapiens) (P24723 whole entry): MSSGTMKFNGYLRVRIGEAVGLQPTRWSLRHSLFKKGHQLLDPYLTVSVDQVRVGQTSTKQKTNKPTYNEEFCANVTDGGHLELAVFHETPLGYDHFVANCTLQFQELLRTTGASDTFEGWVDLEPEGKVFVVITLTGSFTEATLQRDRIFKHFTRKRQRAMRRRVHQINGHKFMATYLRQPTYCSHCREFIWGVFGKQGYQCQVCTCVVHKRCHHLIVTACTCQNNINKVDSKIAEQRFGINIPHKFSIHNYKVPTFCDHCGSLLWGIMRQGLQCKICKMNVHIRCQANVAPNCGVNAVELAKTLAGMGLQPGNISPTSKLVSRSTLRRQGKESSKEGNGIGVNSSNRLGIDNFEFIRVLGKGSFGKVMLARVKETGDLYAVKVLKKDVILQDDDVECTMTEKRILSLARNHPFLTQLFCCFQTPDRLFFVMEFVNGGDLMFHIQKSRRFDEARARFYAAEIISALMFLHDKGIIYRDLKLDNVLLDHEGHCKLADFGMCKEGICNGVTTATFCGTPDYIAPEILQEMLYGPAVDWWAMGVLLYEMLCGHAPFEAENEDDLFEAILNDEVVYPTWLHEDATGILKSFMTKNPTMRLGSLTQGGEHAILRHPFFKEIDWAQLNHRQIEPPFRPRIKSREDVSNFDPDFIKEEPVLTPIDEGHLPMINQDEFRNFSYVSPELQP

[12] = biological target: Mitogen-activated protein kinase 1 (Homo sapiens) (UniProt P28482); experiment: Percentage activity of human MAPK1 in the presence of 10 uM of compound and 10 uM of ATP in comparison with control
[13] = biological target: Tyrosine-protein kinase Fyn (Homo sapiens) (UniProt P06241); experiment: Percentage activity of human Fyn in the presence of 10 uM of compound and 10 uM of ATP in comparison with control
[14] = biological target: Cyclin-dependent kinase 1/cyclin B (Homo sapiens) (UniProt P06493+P14635+Q8WWL7+O95067); experiment: Percentage activity of human CDK1 (with cyclin B) in the presence of 10 uM of compound and 10 uM of ATP in comparison with control; format: protein-complex assay
[15] = biological target: Tyrosine-protein kinase ZAP-70 (Homo sapiens) (UniProt P43403); experiment: Percentage activity of human ZAP-70 in the presence of 10 uM of compound and 10 uM of ATP in comparison with control
Chain of Tyrosine-protein kinase ZAP-70 (Homo sapiens) (P43403 whole entry): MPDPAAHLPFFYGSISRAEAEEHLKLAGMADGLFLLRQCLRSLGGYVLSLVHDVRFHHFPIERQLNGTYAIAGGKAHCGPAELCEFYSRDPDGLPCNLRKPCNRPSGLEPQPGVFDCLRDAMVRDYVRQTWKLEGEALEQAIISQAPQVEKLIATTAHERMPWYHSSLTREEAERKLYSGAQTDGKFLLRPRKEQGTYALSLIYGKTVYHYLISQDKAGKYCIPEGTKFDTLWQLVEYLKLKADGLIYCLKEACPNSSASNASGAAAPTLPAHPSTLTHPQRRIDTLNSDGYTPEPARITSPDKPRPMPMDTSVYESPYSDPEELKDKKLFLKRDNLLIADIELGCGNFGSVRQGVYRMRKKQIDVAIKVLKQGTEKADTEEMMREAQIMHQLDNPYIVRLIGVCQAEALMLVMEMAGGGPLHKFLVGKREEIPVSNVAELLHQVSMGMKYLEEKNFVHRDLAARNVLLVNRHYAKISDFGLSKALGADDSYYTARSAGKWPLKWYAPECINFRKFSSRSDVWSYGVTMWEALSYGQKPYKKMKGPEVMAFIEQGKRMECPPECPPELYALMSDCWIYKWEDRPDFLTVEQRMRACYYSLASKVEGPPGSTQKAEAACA

[16] = biological target: Protein kinase C delta type (Homo sapiens) (UniProt Q05655); experiment: Percentage activity of human PKC delta in the presence of 10 uM of compound and 10 uM of ATP in comparison with control
[17] = biological target: Mitogen-activated protein kinase 8 (Homo sapiens) (UniProt P45983); experiment: Percentage activity of human JNK1a1 in the presence of 10 uM of compound and 10 uM of ATP in comparison with control
[18] = biological target: Receptor-type tyrosine-protein kinase FLT3 (Homo sapiens) (UniProt P36888); experiment: Percentage activity of human Flt3 in the presence of 10 uM of compound and 10 uM of ATP in comparison with control
[19] = biological target: Cyclin-dependent kinase 5/CDK5 activator 1 (Homo sapiens) (UniProt Q00535+Q15078); experiment: Percentage activity of human CDK5 (with […]) in the presence of 10 uM of compound and 10 uM of ATP in comparison with control; format: protein-complex assay
[20] = biological target: Mitogen-activated protein kinase 12 (Homo sapiens) (UniProt P53778); experiment: Percentage activity of human SAPK3 in the presence of 10 uM of compound and 10 uM of ATP in comparison with control
Chain of Mitogen-activated protein kinase 12 (Homo sapiens) (P53778 whole entry): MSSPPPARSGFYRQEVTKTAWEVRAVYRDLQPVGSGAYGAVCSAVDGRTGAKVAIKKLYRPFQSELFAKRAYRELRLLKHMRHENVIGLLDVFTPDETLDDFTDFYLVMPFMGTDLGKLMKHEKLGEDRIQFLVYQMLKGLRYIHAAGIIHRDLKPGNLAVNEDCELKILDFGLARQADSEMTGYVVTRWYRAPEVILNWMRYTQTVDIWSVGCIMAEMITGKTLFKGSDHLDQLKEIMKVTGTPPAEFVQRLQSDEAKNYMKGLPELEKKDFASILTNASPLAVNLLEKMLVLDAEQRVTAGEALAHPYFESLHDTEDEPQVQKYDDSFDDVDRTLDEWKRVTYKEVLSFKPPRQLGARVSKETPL

[21] = biological target: Tyrosine-protein kinase receptor UFO (Homo sapiens) (UniProt P30530); experiment: Percentage activity of human Axl in the presence of 10 uM of compound and 10 uM of ATP in comparison with control
Chain of Tyrosine-protein kinase receptor UFO (Homo sapiens) (P30530 whole entry): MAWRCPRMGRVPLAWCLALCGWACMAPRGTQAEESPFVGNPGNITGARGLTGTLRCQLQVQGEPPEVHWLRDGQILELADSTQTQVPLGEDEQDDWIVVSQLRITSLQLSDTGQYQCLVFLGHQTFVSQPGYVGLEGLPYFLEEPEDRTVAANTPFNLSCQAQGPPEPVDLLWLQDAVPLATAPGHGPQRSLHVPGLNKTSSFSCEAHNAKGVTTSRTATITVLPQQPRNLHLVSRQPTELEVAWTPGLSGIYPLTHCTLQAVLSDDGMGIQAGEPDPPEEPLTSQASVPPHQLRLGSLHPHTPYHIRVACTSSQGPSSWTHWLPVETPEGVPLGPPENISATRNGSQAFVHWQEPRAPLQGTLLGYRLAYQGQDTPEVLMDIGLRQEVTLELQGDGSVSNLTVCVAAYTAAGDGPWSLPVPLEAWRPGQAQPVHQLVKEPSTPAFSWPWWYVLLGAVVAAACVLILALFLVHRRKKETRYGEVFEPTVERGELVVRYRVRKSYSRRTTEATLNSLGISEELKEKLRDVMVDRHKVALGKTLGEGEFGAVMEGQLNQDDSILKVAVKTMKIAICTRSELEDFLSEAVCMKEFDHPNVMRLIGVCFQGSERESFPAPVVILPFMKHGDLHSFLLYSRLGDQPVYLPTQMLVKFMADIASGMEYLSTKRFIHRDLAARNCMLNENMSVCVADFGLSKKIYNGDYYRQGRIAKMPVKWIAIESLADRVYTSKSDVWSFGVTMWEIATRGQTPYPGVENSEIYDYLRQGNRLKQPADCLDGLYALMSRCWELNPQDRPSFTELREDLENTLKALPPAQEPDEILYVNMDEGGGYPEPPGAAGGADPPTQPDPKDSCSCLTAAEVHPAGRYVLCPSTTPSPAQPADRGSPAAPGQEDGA

[22] = biological target: Serine/threonine-protein kinase D2 (Homo sapiens) (UniProt Q9BZL6); experiment: Percentage activity of human PKD2 in the presence of 10 uM of compound and 10 uM of ATP in comparison with control
Rattus norvegicus = organism: Rattus norvegicus; experiment: Percentage activity of rat AMPK in the presence of 10 uM of compound and 10 uM of ATP in comparison with control
[23] = biological target: cAMP-dependent protein kinase (PKA) (Homo sapiens) (UniProt P22694+P17612+P22612); experiment: Percentage activity of human PKA in the presence of 10 uM of compound and 10 uM of ATP in comparison with control; format: protein assay
[24] = biological target: Inhibitor of nuclear factor kappa-B kinase subunit beta (Homo sapiens) (UniProt O14920); experiment: Percentage activity of human IKK beta in the presence of 10uM of compound and 10uM of ATP in comparison with control
[25] = biological target: Calcium/calmodulin-dependent protein kinase type IV (Homo sapiens) (UniProt Q16566); experiment: Percentage activity of human CaMKiV in the presence of 10 uM of compound and 10 uM of ATP in comparison with control
Chain of Calcium/calmodulin-dependent protein kinase type IV (Homo sapiens) (Q16566 whole entry): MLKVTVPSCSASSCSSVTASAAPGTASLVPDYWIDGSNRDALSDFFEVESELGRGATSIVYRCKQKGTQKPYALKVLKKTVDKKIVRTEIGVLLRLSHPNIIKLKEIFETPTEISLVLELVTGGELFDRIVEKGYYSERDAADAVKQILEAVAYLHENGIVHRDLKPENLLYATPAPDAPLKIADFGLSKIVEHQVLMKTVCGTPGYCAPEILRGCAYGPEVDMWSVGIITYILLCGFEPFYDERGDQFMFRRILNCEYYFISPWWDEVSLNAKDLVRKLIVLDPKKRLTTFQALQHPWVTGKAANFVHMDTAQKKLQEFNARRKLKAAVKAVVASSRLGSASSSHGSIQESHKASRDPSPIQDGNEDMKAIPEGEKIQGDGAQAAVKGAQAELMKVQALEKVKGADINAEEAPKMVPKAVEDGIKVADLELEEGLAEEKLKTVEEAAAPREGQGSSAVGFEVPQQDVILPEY

SCG [26] = experiment: Cell activity of JNK inhibitors in neuronal apoptosis assay in SCG cells, percentage rescued neurons at 10 uM compound concentration after 24 hours; format: functional, Rattus norvegicus
SCG [27] = experiment: Cell activity of JNK inhibitors in neuronal apoptosis assay in SCG cells, percentage rescued neurons at 10uM compound concentration after 48 hours; format: functional, Rattus norvegicus
Summary of the method: (§1)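 They were cultured in Leibowitz medium with 5% rat serum, 0.75 µg/mL NGF 7S and arabinosine C 10^-5 M. On day 4, medium was switched to 10 µg/mL anti-NGF antibody without NGF or AraC, with inhibitor in 1% DMSO. After 24 h, cells were refed initial medium minus AraC. After another 24 h, viability was read by MTT (0.5 mg/mL, 30 min, 37 °C), OD 590 nm.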

SCG [28] = experiment: Cell activity of JNK inhibitors in neuronal apoptosis assay in SCG cells, percentage rescued neurons at 3 uM compound concentration after 48 hours; format: functional, Rattus norvegicus; summary of the method: as §1
[29] = biological target: Tyrosine-protein kinase Lck (Homo sapiens) (UniProt P06239); experiment: Percentage activity of human Lck in the presence of 10 uM of compound and 10 uM of ATP in comparison with control

Chain of Proto-oncogene tyrosine-protein kinase Src (Homo sapiens) (P12931 2-536 limits assumed): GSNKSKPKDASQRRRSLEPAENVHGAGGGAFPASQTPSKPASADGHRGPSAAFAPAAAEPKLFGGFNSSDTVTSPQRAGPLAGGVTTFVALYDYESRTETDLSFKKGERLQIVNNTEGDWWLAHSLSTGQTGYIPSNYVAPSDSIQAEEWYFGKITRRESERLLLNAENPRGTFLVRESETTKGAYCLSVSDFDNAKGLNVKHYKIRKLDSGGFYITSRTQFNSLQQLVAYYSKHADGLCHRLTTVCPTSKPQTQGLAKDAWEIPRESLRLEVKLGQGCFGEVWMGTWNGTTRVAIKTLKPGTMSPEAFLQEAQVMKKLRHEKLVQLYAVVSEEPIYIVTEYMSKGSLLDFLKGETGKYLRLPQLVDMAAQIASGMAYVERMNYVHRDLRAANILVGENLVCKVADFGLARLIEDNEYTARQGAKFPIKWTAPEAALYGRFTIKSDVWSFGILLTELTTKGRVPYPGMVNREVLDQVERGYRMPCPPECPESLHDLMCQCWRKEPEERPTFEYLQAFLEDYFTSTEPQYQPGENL

O=C(NCc1ccc(S(=O)(=O)N2CCC(n3nnc4ccccc43)CC2)s1)c1ccc(Cl)cc1
Activity [1]: 67%
Activity [2]: 102%
Activity [3]: 118%
Activity [4]: 99%
Activity [5]: 93%
Activity [6]: 75%
Activity [7]: 93%
Activity [8]: 106%
Activity [9]: 101%
Activity [10]: 98%
Activity [11]: 100%
Activity [12]: 97%
Activity [13]: 46%
Activity [14]: 102%
Activity [15]: 121%
Activity [16]: 95%
Activity [17]: 20%
Activity [18]: 78%
Activity [19]: 103%
Activity [20]: 106%
Activity [21]: 134%
Activity [22]: 95%
Activity (Rattus norvegicus): 90%
Activity [23]: 78%
Activity [24]: 96%
Activity [25]: 93%
Rescued neurons (SCG [26]): 27.3%
Rescued neurons (SCG [27]): 56%
Rescued neurons (SCG [28]): 25.2%
Activity [29]: 85%
